Target: T1, Pyrroline-5-carboxylate reductase (Arabidopsis thaliana, UniProt P54904)
T1 sequence (P54904 whole entry): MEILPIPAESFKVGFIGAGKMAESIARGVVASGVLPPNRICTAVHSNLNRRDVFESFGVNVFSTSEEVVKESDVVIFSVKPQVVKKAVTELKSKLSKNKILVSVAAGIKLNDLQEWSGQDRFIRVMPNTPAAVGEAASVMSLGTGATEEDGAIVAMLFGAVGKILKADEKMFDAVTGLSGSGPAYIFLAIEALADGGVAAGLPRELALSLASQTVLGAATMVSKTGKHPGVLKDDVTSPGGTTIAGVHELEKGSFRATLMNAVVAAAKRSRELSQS
Experiment: Inhibition of Arabidopsis thaliana P5C assessed as reduction in NADH oxidation incubated at 35 degC up to 10 min
Method in brief: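 P5C reductase partially purified from stationary-phase A. thaliana cultured cells. Forward reaction run in 100 mM Tris-HCl pH 8.0, 0.1 mM MgCl2, 2 mM DL-P5C, 0.25 mM NADH, with 0.15–0.20 nkat enzyme. A340 followed at 35 °C for up to 10 min against P5C-free blanks. Inhibitor final 5 µM–5 mM (pH 7.5–8.0), triplicate. IC50 by linear regression of % activity vs log concentration.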

| Structure (SMILES) | IC50 |
| --- | --- |
| O=P(O)(O)C(O)c1cccc(Cl)c1Cl (racemic) [(2,3-DICHLOROPHENYL)(HYDROXY)METHYLPHOSPHONIC ACID] | 4.9 mM |
| O=P(O)(O)C(O)c1ccc(Cl)cc1Cl (racemic) [(2,4-DICHLOROPHENYL)(HYDROXY)METHYLPHOSPHONIC ACID] | 5.8 mM |
| O=P(O)(O)C(O)c1c(Cl)cccc1Cl (racemic) [(2,6-DICHLOROPHENYL)(HYDROXY)METHYLPHOSPHONIC ACID] | 8.1 mM |
| O=P(O)(O)C(O)c1ccccc1Cl (racemic) [(2-CHLOROPHENYL)(HYDROXY)METHYLPHOSPHONIC ACID] | 7.1 mM |
| O=P(O)(O)C(O)c1ccc(Cl)c(Cl)c1 (racemic) [(3,4-DICHLOROPHENYL)(HYDROXY)METHYLPHOSPHONIC ACID] | 1.4 mM |
| O=P(O)(O)C(O)c1cccc(Cl)c1 (racemic) [(3-CHLOROPHENYL)(HYDROXY)METHYLPHOSPHONIC ACID] | 5.1 mM |
| O=P(O)(O)C(O)c1ccc(Cl)cc1 (racemic) [(4-CHLOROPHENYL)(HYDROXY)METHYLPHOSPHONIC ACID] | 45.5 mM |
| NC(c1cccc(Cl)c1Cl)P(=O)(O)O (racemic) [AMINO(2,3-DICHLOROPHENYL)METHYLPHOSPHONIC ACID] | 4.6 mM |
| COc1cccc(C(N)P(=O)(O)O)c1OC (racemic) [AMINO(2,3-DIMETHOXYPHENYL)METHYLPHOSPHONIC ACID] | 16 mM |
| NC(c1ccc(Cl)cc1Cl)P(=O)(O)O (racemic) [AMINO(2,4-DICHLOROPHENYL)METHYLPHOSPHONIC ACID] | 8.2 mM |
| NC(c1ccccc1Br)P(=O)(O)O (racemic) [AMINO(2-BROMOPHENYL)METHYLPHOSPHONIC ACID] | 63 mM |
| NC(c1ccccc1Cl)P(=O)(O)O (racemic) [AMINO(2-CHLOROPHENYL)METHYLPHOSPHONIC ACID] | 10.6 mM |
| NC(c1ccccc1F)P(=O)(O)O (racemic) [AMINO(2-FLUOROPHENYL)METHYLPHOSPHONIC ACID] | 6.6 mM |
| NC(c1cccc(Cl)c1)P(=O)(O)O (racemic) [AMINO(3-CHLOROPHENYL)METHYLPHOSPHONIC ACID] | 35.6 mM |
| O=P(O)(O)C(Nc1cccc(Cl)c1Cl)P(=O)(O)O [2,3-DICHLOROPHENYLAMINOMETHYLENEBISPHOSPHONIC ACID] | 0.102 mM |
| O=P(O)(O)C(Nc1ccc(Cl)cc1Cl)P(=O)(O)O [2,4-DICHLOROPHENYLAMINOMETHYLENEBISPHOSPHONIC ACID] | 0.5 mM |
| O=P(O)(O)C(Nc1cc(Cl)ccc1Cl)P(=O)(O)O [2,5-DICHLOROPHENYLAMINOMETHYLENEBISPHOSPHONIC ACID] | 0.73 mM |
| O=P(O)(O)C(Nc1c(Cl)cccc1Cl)P(=O)(O)O [2,6-DICHLOROPHENYLAMINOMETHYLENEBISPHOSPHONIC ACID] | 0.112 mM |
| O=P(O)(O)C(Nc1ccc(Cl)c(Cl)c1)P(=O)(O)O [3,4-DICHLOROPHENYLAMINOMETHYLENEBISPHOSPHONIC ACID] | 0.268 mM |
| O=P(O)(O)C(Nc1cc(Cl)cc(Cl)c1)P(=O)(O)O [(3,5-DICHLOROPHENYLAMINO)METHYLENEDIPHOSPHONIC ACID] | 0.077 mM |
| O=P(O)(O)C(Nc1ccc(Cl)cc1)P(=O)(O)O [(4-CHLOROPHENYLAMINO)METHYLENEDIPHOSPHONIC ACID] | 0.86 mM |

Source: ChEMBL document CHEMBL3045526, “Tailoring the structure of aminobisphosphonates to target plant P5C reductase” (J Agric Food Chem, 2008)
